The results in this text go back to ChEMBL document CHEMBL4373668, “Bivalent AMPA receptor positive allosteric modulators of the bis(pyrimidine) series” (Medchemcomm, 2019).

One experiment concerns the target T1, Glutamate receptor ionotropic, AMPA (Rattus norvegicus) (UniProt P19491+P19492+P19493+P19490). Briefly: Positive allosteric modulation of rat Purkinje neuron AMPA receptor assessed as change in kainate-induced current at 10^-12 M measured for 2 mins by patch clamp assay (rvb = 100%). Summed up:
(§1)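 Purkinje neurons were freshly isolated from the cerebellum of 12–16-day-old rat pups by protease/collagenase digestion at 34°C under O₂. Whole-cell patch clamp was used, with compounds given by fast perfusion in extracellular saline at pH 7.32. Kainic acid (20 µM) was applied three times per concentration, 2 min apart, with a 3-min washout between concentrations. Current amplitude was normalized to the KA control (100%), using 4–7 neurons per concentration.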
`CC(C)c1nc2c(c(Oc3ccc(Oc4nc(C(C)C)nc5c4CCCC5)cc3)n1)CCCC2`: the Activity turned out to be 100%.
Consider `Cc1nc2c(c(Oc3ccc(Oc4nc(C)nc5c4CCCC5)cc3)n1)CCCC2`, for which the Activity was determined as 108%.
As to `CCc1nc2c(c(Oc3ccc(Oc4nc(CC)nc5c4CCCC5)cc3)n1)CCCC2`, the Activity turned out to be 100%.

Another experiment deals with T1, Glutamate receptor ionotropic, AMPA (Rattus norvegicus). Briefly: Positive allosteric modulation of rat Purkinje neuron AMPA receptor assessed as change in kainate-induced current at 10^-11 M measured for 2 mins by patch clamp assay (rvb = 100%). Summed up: as §1
Consider `CC(C)c1nc2c(c(Oc3ccc(Oc4nc(C(C)C)nc5c4CCCC5)cc3)n1)CCCC2`, for which the Activity was 84%.
With `Cc1nc2c(c(Oc3ccc(Oc4nc(C)nc5c4CCCC5)cc3)n1)CCCC2`, the Activity was 132%.
As for `CC(C)(C)c1nc2c(c(Oc3ccc(Oc4nc(C(C)(C)C)nc5c4CCCC5)cc3)n1)CCCC2`, the Activity was 100%.
The same measure, in the same setting: the figure for `CCc1nc2c(c(Oc3ccc(Oc4nc(CC)nc5c4CCCC5)cc3)n1)CCCC2` is 117%; for `c1cc(Oc2nc(C3CC3)nc3c2CCCC3)ccc1Oc1nc(C2CC2)nc2c1CCCC2` it is 100%.

A further experiment has the same target. Briefly: Positive allosteric modulation of rat Purkinje neuron AMPA receptor assessed as change in kainate-induced current at 10^-10 M measured for 2 mins by patch clamp assay (rvb = 100%). Summed up:
as §1
In the case of `CC(C)c1nc2c(c(Oc3ccc(Oc4nc(C(C)C)nc5c4CCCC5)cc3)n1)CCCC2`, the Activity was 72%.
With `Cc1nc2c(c(Oc3ccc(Oc4nc(C)nc5c4CCCC5)cc3)n1)CCCC2`, the Activity was 143%.
Take `CC(C)(C)c1nc2c(c(Oc3ccc(Oc4nc(C(C)(C)C)nc5c4CCCC5)cc3)n1)CCCC2`: the Activity was 108%.
On the same count and under the same terms, the same measure for `CCc1nc2c(c(Oc3ccc(Oc4nc(CC)nc5c4CCCC5)cc3)n1)CCCC2`: 126%; for `c1cc(Oc2nc(C3CC3)nc3c2CCCC3)ccc1Oc1nc(C2CC2)nc2c1CCCC2`: 100%.

Another experiment has the same target. The experiment is described as follows: Positive allosteric modulation of rat Purkinje neuron AMPA receptor assessed as change in kainate-induced current at 10^-9 M measured for 2 mins by patch clamp assay (rvb = 100%). Summed up:
as §1
For `CC(C)c1nc2c(c(Oc3ccc(Oc4nc(C(C)C)nc5c4CCCC5)cc3)n1)CCCC2`, the Activity was found to be 82%.
For the compound `Cc1nc2c(c(Oc3ccc(Oc4nc(C)nc5c4CCCC5)cc3)n1)CCCC2`, the Activity was 170%.
On the same count and under the same terms, the same measure for `CC(C)(C)c1nc2c(c(Oc3ccc(Oc4nc(C(C)(C)C)nc5c4CCCC5)cc3)n1)CCCC2`: 120%; for `CCc1nc2c(c(Oc3ccc(Oc4nc(CC)nc5c4CCCC5)cc3)n1)CCCC2`: 155%; for `c1cc(Oc2nc(C3CC3)nc3c2CCCC3)ccc1Oc1nc(C2CC2)nc2c1CCCC2`: 95%.

The target is the same in another experiment. Briefly: Positive allosteric modulation of rat Purkinje neuron AMPA receptor assessed as change in kainate-induced current at 10^-8 M measured for 2 mins by patch clamp assay (rvb = 100%). Summed up: as §1
With `CC(C)c1nc2c(c(Oc3ccc(Oc4nc(C(C)C)nc5c4CCCC5)cc3)n1)CCCC2`, the Activity was 92%.
With `Cc1nc2c(c(Oc3ccc(Oc4nc(C)nc5c4CCCC5)cc3)n1)CCCC2`, the Activity is 123%.
Same read-out and setting: the figure for `CC(C)(C)c1nc2c(c(Oc3ccc(Oc4nc(C(C)(C)C)nc5c4CCCC5)cc3)n1)CCCC2` is 125%; for `CCc1nc2c(c(Oc3ccc(Oc4nc(CC)nc5c4CCCC5)cc3)n1)CCCC2` it is 128%.
As for `c1cc(Oc2nc(C3CC3)nc3c2CCCC3)ccc1Oc1nc(C2CC2)nc2c1CCCC2`, the Activity was found to be 96%.

The target is the same in the next experiment. The experiment is described as follows: Positive allosteric modulation of rat Purkinje neuron AMPA receptor assessed as change in kainate-induced current at 10^-7 M measured for 2 mins by patch clamp assay (rvb = 100%). Summed up: as §1
Take `CC(C)c1nc2c(c(Oc3ccc(Oc4nc(C(C)C)nc5c4CCCC5)cc3)n1)CCCC2`: the Activity is 98%.
`NS(=O)(=O)c1cc2c(cc1Cl)NC(C1CC3C=CC1C3)NS2(=O)=O` (stereo not given): the Activity was determined as 100%.
For the compound `Cc1nc2c(c(Oc3ccc(Oc4nc(C)nc5c4CCCC5)cc3)n1)CCCC2`, the Activity amounted to 85%.
Consider `CC(C)(C)c1nc2c(c(Oc3ccc(Oc4nc(C(C)(C)C)nc5c4CCCC5)cc3)n1)CCCC2`, for which the Activity is 133%.
`CCc1nc2c(c(Oc3ccc(Oc4nc(CC)nc5c4CCCC5)cc3)n1)CCCC2`: the Activity is 100%.
Turning to `c1cc(Oc2nc(C3CC3)nc3c2CCCC3)ccc1Oc1nc(C2CC2)nc2c1CCCC2`, the Activity turned out to be 97%.

A further experiment shares this target. The experiment is described as follows: Positive allosteric modulation of rat Purkinje neuron AMPA receptor assessed as change in kainate-induced current at 10^-6 M measured for 2 mins by patch clamp assay (rvb = 100%). Summed up:
as §1
Regarding `NS(=O)(=O)c1cc2c(cc1Cl)NC(C1CC3C=CC1C3)NS2(=O)=O` (stereo not given), the Activity turned out to be 145%.
`Cc1nc2c(c(Oc3ccc(Oc4nc(C)nc5c4CCCC5)cc3)n1)CCCC2`: the Activity worked out at 78%.
With `CC(C)(C)c1nc2c(c(Oc3ccc(Oc4nc(C(C)(C)C)nc5c4CCCC5)cc3)n1)CCCC2`, the Activity is 145%.
With `c1cc(Oc2nc(C3CC3)nc3c2CCCC3)ccc1Oc1nc(C2CC2)nc2c1CCCC2`, the Activity is 96%.

The target is the same in the next experiment. The experiment is described as follows: Positive allosteric modulation of rat Purkinje neuron AMPA receptor assessed as change in kainate-induced current at 10^-5 M measured for 2 mins by patch clamp assay (rvb = 100%).
Regarding `NS(=O)(=O)c1cc2c(cc1Cl)NC(C1CC3C=CC1C3)NS2(=O)=O` (stereo not given), the Activity came out at 235%.

For the next experiment the target is unchanged. The experiment is described as follows: Positive allosteric modulation of rat Purkinje neuron AMPA receptor assessed as change in kainate-induced current at 3 x 10^-5 M measured for 2 mins by patch clamp assay (rvb = 100%).
In the case of `NS(=O)(=O)c1cc2c(cc1Cl)NC(C1CC3C=CC1C3)NS2(=O)=O` (stereo not given), the Activity was determined as 560%.
